Measured values: paper PMC5626417 (International Journal of Nanomedicine, 2017)
Ends that are not written are not given here.

How the values were obtained:
HeLa cells [1] = test: Cellular uptake and distribution by fluorescence / confocal microscopy; assay type: cell-based, Human; conditions: 10 and 100 μM, 30 minutes, 37°C, serum-free medium
In short: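 HeLa cells (4×10^4) on coverslips, 24 h, then FITC-labelled peptide or FITC alone at 10 or 100 μM in serum-free medium, 37°C for 30 min. Washed twice in PBS with heparin to strip surface-bound peptide, fixed in 4% PFA. For widefield imaging, nuclei were DAPI-stained; for intracellular distribution, cells were imaged by confocal microscopy immediately after fixation.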

HeLa cells [2] = test: Cytotoxicity of CPP; assay type: cell-based, Human; conditions: MTT, 3 and 24 hours incubation, up to 1,000 μM
In short: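 HeLa cells seeded at 5×10^3/well and grown 24 h. Exposed to peptide at 50–1,000 μM for 3 h, washed twice with PBS, then given fresh medium for 24 h. A parallel arm used 100 and 1,000 μM for 24 h. Viability by MTT (3 h, DMSO solubilisation, OD492), expressed as percent of untreated cells.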

[3] = test system: L292 cells, HCT cells, A594 cells, Hep-G2 cells, and HSC cells; test: Cytotoxicity of Rq and Rq/PTX on other cell types; assay type: cell-based; conditions: 24 hours incubation with 1,000 μM Rq; Figure S2
[4] = In vivo plasma concentration and bio-distribution of PTX; design: species or system BALB/c mice; conditions: mice, HPLC
In short: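 Female BALB/c mice (4–6 weeks, 18–22 g) carried subcutaneous HeLa xenografts (5×10^6 cells) grown to ~50 mm3. Filtered formulations (100 μL) were dosed daily via tail vein for 2 weeks. Blood and organs (lung, liver, kidney, heart, spleen) were saline-washed, weighed and stored at −20°C. Plasma and homogenates were methanol-precipitated and spun at 12,000 rpm for 10 min; PTX was quantified by C18 HPLC at 227 nm.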

HeLa cells [5] = conditions: after 20 hours of incubation with 1 μM (0.854 μg/mL) PTX; cited from earlier work

## fluorescein isothiocyanate [FITC]
HeLa cells [1]
  green fluorescence in cells (fluorescence microscopy): no fluorescence was observed

## RRRRQWWQW [Rq]
HeLa cells [2]
  cell viability after incubation with Rq: Nearly all the cells were viable
[3]
  cell viability of other cell types after incubation with Rq: no significant decrease in the cell viability

## CC(=O)O[C@H]1C(=O)[C@@]2(C)[C@H]([C@H](OC(=O)c3ccccc3)[C@]3(O)C[C@H](OC(=O)[C@H](O)[C@@H](NC(=O)c4ccccc4)c4ccccc4)C(C)=C1C3(C)C)[C@]1(OC(C)=O)CO[C@@H]1C[C@@H]2O [PTX, paclitaxel]
[4]; after 2 weeks of daily tail vein treatment, tissue homogenate
  PTX level in tissues (organs): accumulated in liver, kidney, and heart
[4]; tail vein injection, 30 minutes versus 24 hours after injection
  drop in the PTX concentration in plasma: sharply decreased
HeLa cells [5]
  intracellular PTX concentration: 0.206 mg/mL
